Measured values as given in ChEMBL document CHEMBL3580529, “Limonoids with Anti-HIV Activity from Cipadessa cinerascens” (J Nat Prod, 2015).

Assays:
[1] = tested on: Human immunodeficiency virus 1; assay: Antiviral activity against HIV1 NL4-3 infected in human MT4 cells assessed as inhibition of virus-induced cytopathic effect incubated for 3 to 4 days by MTT assay; type: functional, organism-based; conditions: Human immunodeficiency virus 1, NL4-3, MT4
How it was run: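 MT-4 cells seeded with serial compound dilutions, then infected with HIV-1 NL4-3 at final MOI 0.03; 37 °C, 5% CO2, humidified, 3 or 4 days. MTT (5 mg/mL in PBS) added for 3 h, cells lysed in 10% Triton X-100/acidified 2-propanol, absorbance 570 nm. EC50 = concentration giving 50% protection against HIV-induced cytopathic effect.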

[2] = Selectivity index, ratio of CC50 against human MT4 cells to EC50 for HIV1 NL4-3 infected in human MT4 cells; type: toxicity, cell-based; conditions: MT4 cells (CC50) and HIV1 NL4-3 infected MT4 cells (EC50)
How it was run: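 SI calculated as CC50 (MT-4 cytotoxicity, MTT read-out) divided by EC50 (protection of MT-4 cells from HIV-1 NL4-3 cytopathic effect, MOI 0.03), both from parallel 3–4 day assays at 37 °C.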

[3] = Cytotoxicity against human MT4 cells assessed as reduction in cell viability incubated for 3 to 4 days by MTT assay; type: cell-based
How it was run: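 Serially diluted compounds on MT-4 cells, 37 °C, 5% CO2, humidified, 3 or 4 days; viability by MTT (5 mg/mL in PBS, 3 h), formazan solubilized with 10% Triton X-100 in acidified 2-propanol, read at 570 nm. CC50 = concentration killing 50% of MT-4 cells.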

SMILES | EC50 [1] [µM] | selectivity ratio [2] | CC50 [3] [µM]
COC(=O)C[C@H]1C(C)(C)[C@H](OC(C)=O)[C@H](OC(C)=O)[C@@H]2O[C@]34CC(=O)O[C@@H](c5ccoc5)[C@]3(C)[C@@H](O)[C@@H](C(=O)[C@]4(C)O)[C@@]21C | > 100 |  | 
COC(=O)C[C@H]1C(C)(C)[C@H](O)[C@H](O)[C@@H]2OC3=C(C)C4=CC(=O)O[C@@H](c5ccoc5)[C@]4(C)[C@@H](O)[C@@H]3[C@@]21C | > 100 |  | 
C=C1[C@@H]2C[C@@]3(C)[C@H](C4=C[C@@H](O)OC4=O)OC(=O)C[C@]13O[C@H]1C[C@@H](OC(C)=O)C(C)(C)[C@H](CC(=O)OC)[C@@]1(C)C2=O | > 100 |  | 
COC(=O)C[C@H]1C(C)(C)[C@H](OC(C)=O)[C@H](OC(C)=O)[C@@H]2O[C@]34CC(=O)O[C@@H](c5ccoc5)[C@]3(C)[C@@H](O)[C@@H](C(=O)[C@@]4(C)O)[C@@]21C | > 100 |  | 
CCC(C)C(O)C(=O)O[C@H]1[C@H](OC=O)[C@H]([C@@]2(C)[C@@H](OC(C)=O)CC(=O)O[C@](C)(COC(C)=O)[C@@H]2CC(=O)OC)C(COC)=C2[C@H](O)C[C@@H](c3ccoc3)[C@@]21C (some centres not stated) | 6.1 | > 6.5 | > 40
COC(=O)C[C@H]1C(C)(C)[C@H](OC(C)=O)C[C@@H]2O[C@]34CC(=O)O[C@@H](c5ccoc5)[C@]3(C)[C@@H](O)[C@@H](C(=O)[C@@H]4C)[C@@]21C | > 100 |  | 
COC(=O)C[C@H]1C(C)(C)[C@H](OC(C)=O)[C@H](O)[C@@H]2O[C@]34CC(=O)O[C@@H](c5ccoc5)[C@]3(C)[C@@H](O)[C@@H](C(=O)[C@@H]4C)[C@@]21C | > 100 |  | 
C=C1[C@H]2C(=O)[C@@]3(C)[C@@H](O[C@@]14CC(=O)O[C@@H](C1=C[C@@H](O)OC1=O)[C@]4(C)[C@H]2OC(C)=O)[C@@H](OC(C)=O)[C@@H](OC(C)=O)C(C)(C)[C@@H]3CC(=O)OC | > 100 |  | 
C=C1[C@H]2C(=O)[C@@]3(C)[C@@H](O[C@@]14CC(=O)O[C@@H](c1ccoc1)[C@]4(C)[C@H]2OC(C)=O)[C@@H](O)[C@@H](OC(C)=O)C(C)(C)[C@@H]3CC(=O)OC | > 100 |  | 
Cc1ccnc2c1NC(=O)c1cccnc1N2C1CC1 [NEVIRAPINE] | 0.1 | > 833 | 
C=C1[C@H]2C(=O)[C@@]3(C)[C@@H](O[C@@]14CC(=O)O[C@@H](C1=C[C@@H](O)OC1=O)[C@]4(C)[C@H]2OC(C)=O)[C@@H](OC(C)=O)CC(C)(C)[C@@H]3CC(=O)OC | > 100 |  | 
COC(=O)C[C@H]1C(C)(C)[C@H](OC(C)=O)[C@H](O)[C@@H]2OC3=C(C)C4=CC(=O)O[C@@H](c5ccoc5)[C@]4(C)[C@@H](O)[C@@H]3[C@@]21C | > 100 |  | 
C=C1[C@H]2C(=O)[C@@]3(C)[C@@H](O[C@@]14CC(=O)O[C@@H](c1ccoc1)[C@]4(C)[C@H]2O)[C@@H](O)[C@@H](OC(C)=O)C(C)(C)[C@@H]3CC(=O)OC | 5.5 | > 7.2 | > 40
C=C1[C@H]2C(=O)[C@@]3(C)[C@@H](O[C@@]14CC(=O)O[C@@H](c1ccoc1)[C@]4(C)[C@H]2O)[C@@H](OC(C)=O)[C@@H](OC(C)=O)C(C)(C)[C@@H]3CC(=O)OC | > 100 |  | 
COC(=O)C[C@H]1C(C)(C)[C@H](OC(C)=O)[C@H](OC(C)=O)[C@@H]2O[C@]34CC(=O)O[C@@H](c5ccoc5)[C@]3(C)[C@@H](O)[C@@H](C(=O)[C@@H]4C)[C@@]21C | > 100 |  | 
COC(=O)C[C@H]1C(C)(C)[C@H](O)[C@H](O)[C@@H]2OC3=C(C)C4=CC(=O)O[C@@H](c5ccoc5)[C@]4(C)C[C@@H]3[C@@]21C | > 100 |  | 
C=C1[C@@H]2C[C@@]3(C)[C@H](c4ccoc4)OC(=O)C[C@]13O[C@H]1C[C@@H](O)C(C)(C)[C@H](CC(=O)OC)[C@@]1(C)C2=O | > 100 |  | 
